According to ChEMBL document CHEMBL3272064, “Mode of action and quantitative structure-activity correlations of tuberculostatic drugs of the isonicotinic acid hydrazide type” (J Med Chem, 1976):
Converted amounts (≈) assume the structure as drawn.

What was measured:
[1] = Retardation factor, Rm of the compound in acetone-water-silica gel layer; assay type: physicochemical; conditions: buffer
Outline: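 Reversed-phase partition chromatography. The mobile phase was acetone–water; the stationary phase was a silica gel layer impregnated with a paraffin solution in n-hexane.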

[2] = tested on: Mycobacterium tuberculosis; test: Antibacterial activity against Mycobacterium tuberculosis H37Rv assessed as growth inhibition by two-fold serial dilution method; assay type: functional; conditions: for MIC: Mycobacterium tuberculosis, H37Rv
[3] = Dissociation constant, pKa of the compound
[4] = tested on: Mycobacterium tuberculosis; test: Antibacterial activity against Mycobacterium tuberculosis assessed as growth inhibition; assay type: functional
Outline: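 Liquid-culture serial dilution against M. tuberculosis H37Rv, with √2 dilution steps. The test medium had 0.7% protein content. MIC (μM) was taken as the average of at least two determinations. Isoniazid served as the standard in every experiment. Activity was expressed as 1/MIC.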

[5] = Dissociation constant, pKa of the compound at 25 degC by spectrophotometric analysis; assay type: physicochemical
Outline: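 Determined spectrophotometrically at 25 °C (±1). For the approximate value of the nitro-substituted pyridine, the Hammett acidity function (H0) was used.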

[6] = tested on: Mycobacterium tuberculosis; test: Antibacterial activity against Mycobacterium tuberculosis assessed as growth inhibition in presence of 16 uM nicotinic acid hydrazide; assay type: functional
[7] = 1-octanol-phosphate buffer partition coefficient, log P of the compound at pH 7.4; assay type: physicochemical
[8] = tested on: Mycobacterium tuberculosis; test: microbe, parasite or virus in culture
[9] = tested on: Mycobacterium tuberculosis; test: Antibacterial activity against Mycobacterium tuberculosis assessed as growth inhibition at pH 7; assay type: functional
[10] = tested on: Mycobacterium tuberculosis; test: Antibacterial activity against Mycobacterium tuberculosis using acidic culture media at pH 5.9 assessed as growth inhibition; assay type: functional

SMILES	Rm [1]	log(1/MIC) [2]	pKa [3]	other results
NNC(=O)c1ccnc(N)c1	0.32	-1.161		
c1ccc(Cc2ccccn2)cc1			5.13	
C=Cc1cc(C(=O)NN)ccn1	1.02	-1.544		
CC(=O)Nc1cc(C(=O)NN)ccn1	0.266	-3.332		
NNC(=O)c1cccnc1 [NICOTINIC ACID HYDRAZIDE]				MIC [4]: 1900 µM (≈ 261 µg/mL)
CCCc1ccccn1			5.97	
CCOc1ccccn1				pKa [5]: 3.47
Cc1cc(C(=O)NN)ccn1	0.697	-0.716		
NNC(=O)c1ccnc(-c2ccccc2)c1	1.643	-1.699		
COc1ccccn1			3.06	
CCOc1cc(C(=O)NN)ccn1	0.954	-2.655		
Nc1ccccn1 [2-AMINOPYRIDINE]			6.71	
CCN(CC)c1cc(C(=O)NN)ccn1	1.383	-2.856		
CCCc1cc(C(=O)NN)ccn1	1.168	-1.742		
NNC(=O)c1ccnc(Cl)c1	0.63	-2.593		
CCN(CC)c1ccccn1				pKa [5]: 7.32
NNC(=O)c1ccncc1 [ISONIAZID]	0.372	-0.041		MIC [4]: 1 µM (≈ 0.137 µg/mL); MIC [6]: 1900 µM; MIC [2]: 1.1 µM (≈ 0.151 µg/mL); logD [7]: -1.14; MIC [8]: 0.5 µM (≈ 0.0686 µg/mL)

SMILES	Rm [1]	log(1/MIC) [2]	pKa [3]	other results
Brc1ccccn1			0.9	
O=C(O)c1ccncc1 [ISONICOTINIC ACID]			4.84	MIC [9]: > 4000 µM; MIC [10]: 128 µM (≈ 15.8 µg/mL)
CC(=O)Nc1ccccn1			4.09	
NNC(=O)c1ccnc(Br)c1	0.866	-2.79		MIC [2]: 616 µM (≈ 133 µg/mL)
NNC(=O)c1ccnc(Cc2ccccc2)c1	1.365	-1.585		
NNC(=O)c1ccnc(I)c1	0.931	-2.404		
Fc1ccccn1			0.44	
CC(=O)NCc1ccccn1				pKa [5]: 4.23
CC(C)Cc1cc(C(=O)NN)ccn1	1.366	-2.653		MIC [2]: 450 µM (≈ 87 µg/mL)
C=Cc1ccccn1			4.98	
NNC(=O)c1ccnc([N+](=O)[O-])c1	0.577	-2.569		
CCc1ccccn1			5.97	
COc1cc(C(=O)NN)ccn1	0.783	-2.185		
NNC(=O)c1ccnc(F)c1	0.42	-2.415		MIC [2]: 260 µM (≈ 40.3 µg/mL)
CC(=O)NCc1cc(C(=O)NN)ccn1	0.34	-2.386		
CCc1cc(C(=O)NN)ccn1	0.862	-1.324		
